# Screening results from PubChem BioAssay.
# An excerpt weighted towards active compounds, which were near 0.95% of everything screened.
# miR-122 sensor: blocks miR-122 activity in Huh7 sensor cells | 340,000 compounds, 0.3% hits | activation (reporter increase), % at 12.5 µM | AID 602342 | Huh7 miR-122 Renilla luciferase sensor, 48 h; neutral wells = 0, positive control = 100;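 active = mean replicate activation score at least 90 and every replicate individually at or above 90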;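 also: higher luciferase means less miR-122 activity so hits act as miR-122 inhibitors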
# CAL PDZ FP-1: blocks peptide binding to the human CAL PDZ domain. Q9HD26. purified CAL PDZ, TMR-peptide fluorescence polarization, 1 h. inhibition, % at 24.9 µM. 300,000 compounds, 0.92% hits;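 active = mean inhibition of at least 30% with at least half of replicates also reaching 30%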;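 also: 0% = DMSO neutral control and 100% = excess unlabeled competitor peptide PRC23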
# PvdQ inh: P. aeruginosa PvdQ acylase inhibition | purified PvdQ acylase, fluorescence plate reader | inhibition, % at 10 µM | 340,000 compounds, 0.063% hits; in the data active = inhibition above about 30%, passing the limit was not always enough;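 also: 0% = vehicle neutral wells and 100% = reference inhibitor wells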
# CAL PDZ FP-2: inhibitors of human CAL PDZ peptide binding; purified CAL PDZ, TMR-peptide fluorescence polarization, 1 h; inhibition, % at 20 µM; 330,000 compounds, 0.02% hits;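 active = highest replicate inhibition of at least 40%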;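 also: plate controls were DMSO neutral control wells for no effect and unlabeled competitor peptide control wells for full effect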
#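 Material – purified CerCALP PDZ construct · Detection – FP readout, S and P plane fluorescence · Measure – percent inhibition from loss of millipolarization · Controls – unlabelled peptide for full inhibition, DMSO wells as neutral · Probe or stimulus – TMR-labelled reporter peptide T*-PRC34 bound in PDZ groove · Times – 1 h at RT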
# * marks the source's active call; other numbers are inactive results; · = no result shown; + = active, no number; [ ] = another dose, or the depositor's remark.
SMILES,miR-122 sensor,CAL PDZ FP-1,PvdQ inh,CAL PDZ FP-2
COC(=O)c1ccc(Cn2nc(C)cc2C)cc1,5,112*,-21,·
CN1C(=O)c2cc(NC(=O)NCc3ccccc3)ccc2OC[C@H]2O[C@H](CC(=O)NCC3CCCCC3)CC[C@H]21,44[16.7 µM],·,·,·
O=C(CC1SC(N2CCOCC2)=NC1=O)Nc1ccc(Cl)c(C(F)(F)F)c1 (stereo not given),5,·,-5,0
CC(C)c1nc2oc3c(NCC4CCCO4)ncnc3c2c2c1COC(C)(C)C2 (stereo not given),194*,-6,-11,-1
O=C(NNC(=O)c1n[nH]c(=O)c2ccccc12)c1ccc(Br)cc1,13,109*,-9,-1
O=C(NCC1CC1)c1ccc(-c2cn[nH]c2)c2ccoc12,-9,·,·,·
CC(C)CCn1c(N2CCCC2)nc2c1c(=O)[nH]c(=O)n2C,·,-1,-22,0
CCc1ccc(C(=O)COC(=O)CNC(=O)Cc2ccccc2)cc1,-2,-1,9,-4
Cc1cc(C)c(C(=O)/C=C/c2cccc3ccccc23)c(=O)[nH]1,·,-2,-6,1
C/C(=N\Nc1ccccn1)c1ccc(S(=O)(=O)NCc2ccco2)cc1,110*,-3,4,-2
CCOC(=O)c1cc(C#N)c(N2CCN(C(=O)c3ccccc3)CC2)nc1C(F)(F)F,·,4,0,-2
CCN1C(=O)[C@H]2[C@@H](c3ccc(-c4ccc(Cl)c(Cl)c4)cc3)N3CCCC[C@@]3(C(=O)OC)[C@H]2C1=O,-6,35*,-10,-1
COC(=O)c1sccc1NC(=O)Nc1ccc(F)cc1,·,·,-11,-2
C[C@@H]1CN([C@H](C)CO)C(=O)c2cccc(NS(=O)(=O)c3cccs3)c2O[C@H]1CN(C)Cc1ccc(C(F)(F)F)cc1,264*[16.7 µM],·,·,·
COCCN(C(=O)CSc1nc2ccccc2s1)c1c(N)n(Cc2ccccc2)c(=O)[nH]c1=O,·,99*,-4,-1
CN(C(=O)c1ccc(OC2CCN(Cc3ccccn3)CC2)cc1)C1CCCCC1,1,-6,-18,-1
CC(CCc1ccco1)NC(=O)CCc1nnc2ccc(NCc3ccccc3Cl)nn12 (stereo not given),-6,-2,-5,-3
CN(C)C(=O)CN1C(=O)C2CC=C(Cl)CC2C1=O (stereo not given),-4,32*,-24,0
COc1cc(NC(=S)Nc2ccccn2)cc(OC)c1,·,44*,-6,-1
Cc1noc(C)c1S(=O)(=O)Nc1ccc2c(c1)CC(=O)N([C@@H](C)CO)C[C@H](C)[C@@H](CN(C)Cc1ccccc1)O2,-2[16.7 µM],·,·,·
C[C@H]1CCCCO[C@H](CN(C)S(=O)(=O)c2cccs2)[C@@H](C)CN([C@@H](C)CO)C(=O)c2cc(NC(=O)Nc3ccc(C(F)(F)F)cc3)ccc2O1,10[16.7 µM],·,·,·
COc1ccc(NC(=O)N(C)C[C@H]2Oc3ccc(NC(=O)Cc4cn(C)c5ccccc45)cc3CC(=O)N([C@@H](C)CO)C[C@@H]2C)cc1,8[16.7 µM],·,·,·
C(=C\c1nnc(-c2cccs2)o1)/c1ccccc1,-2,-2,38*,-5
COc1ccccc1N/C(=N/S(=O)(=O)c1ccc(C)cc1)c1ccccc1,135*,3,5,0
O=C(COc1ccc(Br)cc1CO)Nc1ccccc1,-4,-4,-3,-2
SMILES,miR-122 sensor,CAL PDZ FP-1,PvdQ inh,CAL PDZ FP-2
CSc1ccc(S(=O)(=O)Nc2ccc(F)cc2)cc1,120*,-4,-5,-1
O=C(Nc1ccc(OC(F)F)c(Cl)c1)C(c1ccccc1)c1ccccc1,·,-7,6,-1
O=C(Nc1ccccc1N1CCOCC1)c1ccc(Cl)c(S(=O)(=O)NCc2ccco2)c1,·,91*,-14,1
Cc1ccc(-c2nc3c(c(=O)[nH]c(=O)n3Cc3ccccc3)n2C)o1,·,31*,-8,-2
COc1ccc(S(=O)(=O)NC2CC3CCC2C3)cc1 (stereo not given),41,-3,-2,0
CCC(=O)Nc1ccc2c(c1)nc1n2CCN(C2CCCCC2)C1,·,-1,-14,0
Cc1nn(C)c(C(=O)Sc2cccc(Cl)c2)c1[N+](=O)[O-],·,95*,-19,-1
Cc1cc(C)c(S(=O)(=O)NCCCn2ccnc2)cc1C,129*,-1,-8,-1
COc1cc(-c2nnc(-c3cc(OC)c(OC)c(OC)c3)o2)cc(OC)c1OC,2,44*,-30,-2
O=C(c1noc2c1CCCC2)N1CCC(CO)(Cc2ccccc2Cl)CC1,1,6,-8,0
CC(C)c1ccc(NC2CCCN(C(=O)c3ccnn3C)C2)cc1 (stereo not given),3,55*,-1,-1
Cc1cc(C)cc(NC(=O)C2CCN(c3nccs3)CC2)c1,128*,2,-17,-1
Cc1cc(NS(=O)(=O)c2ccc(NC(=S)NC(=O)c3cccc(S(=O)(=O)N(C)C)c3)cc2)no1,-1,52*,-12,-3
Cc1onc(-c2c(Cl)cccc2Cl)c1C(=O)N1CCN(c2ncccn2)CC1,·,51*,-11,1
CC1=CC(C)(C)Nc2ccc(OC(=O)C(Cc3ccccc3)N3C(=O)c4ccccc4C3=O)cc21 (stereo not given),-5,68*,-17,-1
O=C(O)c1cc2nccc(-c3ccc(F)cc3)n2n1,1,8,-13,-1
COC(=O)c1sc(-c2ccc(Cl)cc2)cc1N,-3,55*,-9,0
Cc1ccc(-n2ncc(Br)c(Br)c2=O)cc1,-5,-2,-12,-4
CN(C)c1nc(NCc2ccccc2)nc(Oc2ccc(=O)[nH]n2)n1,-3,40*,-11,0
CC/C(=N\NC(=O)c1ccc2c(c1)OCO2)C12CC3CC(CC(C3)C1)C2,181*,-1,-13,-1
CCc1nnc(NC(=O)c2cc(-c3ccc(C)o3)nc3ccccc23)s1,12,1,5,-1
CCOc1ccc(/C=N/NC(=O)c2ccoc2C)cc1OC,-5,182*,-17,-1
CN1C(=O)c2cc(NC(=O)c3ccc(F)cc3)ccc2OC[C@H]2O[C@@H](CC(=O)NC3CCC3)CC[C@@H]21,-3[16.7 µM],·,·,·
Cc1ccc(S(=O)(=O)N(C)c2ccc(OC(=O)c3cccs3)cc2)cc1C,-8,49*,-19,-1
COc1cc(/C=C(\CC(=O)O)c2nc3ccccc3s2)ccc1OCC(=O)Nc1ccccc1F,-4,133*,-8,-4
SMILES,miR-122 sensor,CAL PDZ FP-1,PvdQ inh,CAL PDZ FP-2
CCn1cc(CNC(=O)c2ccc(OC3CCN(Cc4ccccn4)CC3)cc2)cn1,0,-4,-3,0
CCOC(=O)CSc1nnc(-c2ccc3ncccc3c2)n1C,·,+,-10,0
O=C(CNCC(=O)Nc1ccc(F)c(F)c1F)Nc1ccc(F)c(F)c1F,-11,-9,-17,·
CCN1C(=O)[C@@H]2[C@@H](c3ccc(-c4ccc(Cl)c(Cl)c4)cc3)N3CCC[C@@]3(C(=O)OC)[C@@H]2C1=O,0,-3,10,-1
CCc1nc2c(OCc3ccc(C(F)(F)F)cc3)cccn2c1N(C=O)Cc1ccc(OC)cc1,-13,·,·,·
CCn1c(=O)c(=O)n(CC)c2cc(S(=O)(=O)Nc3cccc(OC)c3)ccc21,·,·,15,-1
Cc1ccc(/C=C/C(=O)O)cc1S(=O)(=O)NCCO,-3,0,-2,1
